The source made the active and inactive calls. Where a SMILES comes first, the peptide text is derived from it. Bridges are numbered along the chain shown (N, C = ends). [ ]: non-standard residue; d: D form. Dmt = Cc1cc(O)cc(C)c1C[C@H](N)C(=O)O
Columns and labels:
[1] = system: Mus musculus; assay: Antinociceptive activity in icv dosed in Swiss albino mouse assessed as jumping latency by hot plate method; assay type: functional
How it was run: (§1)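 Male Swiss albino mice (20–26 g), 10 per group. Peptides dissolved in DMSO, diluted in saline, given i.c.v. with a Hamilton syringe and 0.5 mm needle, 5 min before testing in dose–response runs. Mouse confined by a plastic cylinder on a 55 °C hot plate. Latencies to paw licking, rearing and jumping recorded, 240 s cut-off. %MPE = (t1−t0)/(t2−t0)×100. ED50 derived from dose–response.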

[2] = species: Rattus norvegicus; assay: Selectivity ratio of IC50 for delta opioid receptor in Wistar rat brain membrane to IC50 for mu opioid receptor in Wistar rat brain membrane; assay type: cell membranes
How it was run: (§2)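 Crude membranes from Wistar rat brain incubated with [3H]DAMGO for mu or [3H][Ile5,6]deltorphin-2 for delta. Non-specific binding defined with naloxone. Reaction ended by rapid filtration on GF/B strips soaked in 0.5% […], then two ice-cold Tris-HCl washes. Bound radioactivity counted by liquid scintillation after overnight extraction. IC50 from three independent experiments in duplicate; ratio is delta IC50/mu IC50.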

[3] = system: Mus musculus; assay: Antinociceptive activity in icv dosed in Swiss albino mouse assessed as rearing latency by hot plate method; assay type: functional, organism-based; how it was run: as §1
[4] = molecular target: Delta-type opioid receptor (Rattus norvegicus, UniProt P33533); assay: Displacement of [3H][Ile5,6]deltorphin 2 from delta opioid receptor in Wistar rat brain membrane by liquid scintillation counting; assay type: cell membranes; how it was run: as §2
[5] = Half life in Wistar rat brain at 0.5 mM by RP-HPLC analysis; assay type: ADME, tissue-based
How it was run: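 Pooled rat brains homogenized in 20 volumes of 50 mM Tris-HCl, pH 7.4. Homogenate at 10 mg protein/ml incubated with an equal volume of 0.5 mM peptide at 37 °C for 0–60 min. Reaction stopped on ice with 1 M HCl, then centrifuged at 20,000g. Three experiments in duplicate.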

[6] = molecular target: Mu-type opioid receptor (Rattus norvegicus, UniProt P33535); assay: Displacement of [3H]DAMGO from Wistar rat mu opioid receptor by liquid scintillation counting; how it was run: as §2
[7] = system: Mus musculus; assay: Antinociceptive activity in icv dosed in Swiss albino mouse assessed as paw licking latency by hot plate method; assay type: functional, organism-based; how it was run: as §1
[8] = system: Mus musculus; assay: Antinociceptive activity in icv dosed Swiss albino mouse assessed as jumping latency at 3 ug, icv up to 90 mins by hot plate method; assay type: functional, organism-based; how it was run: as §1
[9] = system: Mus musculus; assay: Antinociceptive activity in Swiss albino mouse assessed as jumping latency at 3 ug, icv after 5 to 10 mins by hot plate method; assay type: functional, organism-based; how it was run: as §1
[10] = species: Mus musculus; assay: Antinociceptive activity in Swiss albino mouse assessed as jumping latency at 3 ng by hot plate method in presence of norbinaltorphimine; assay type: functional, organism-based
How it was run: (§3)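 Hot plate test at 55 °C in male Swiss albino mice, 10 per group, with jumping latency read and a 240 s cut-off. Antagonists were given i.c.v.: beta-funaltrexamine, naltrindole at 1 µg/animal, nor-binaltorphimine at 5 µg/animal. Agonist peptides were given i.c.v. at 3 ng/animal. Inhibition of jumping expressed as %MPE.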

[11] = system: Brain; assay: Drug uptake in Swiss albino mouse brain 0.01 to 1 mg/kg, iv; assay type: ADME, organism-based; set-up: dose 0.01-1 mg/kg, route intravenous; settings: in vivo
How it was run: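 Blood–brain barrier passage judged in vivo. Peptides at 0.01 and 1 mg/kg were injected intravenously into male Swiss albino mice 30 min before a 55 °C hot plate test. Paw licking, rearing and jumping latencies recorded with a 240 s cut-off and expressed as %MPE.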

[12] = system: Mus musculus; assay: Antinociceptive activity in Swiss albino mouse assessed as jumping latency at 10 ng, icv up to 30 mins by hot plate method; assay type: functional, organism-based; how it was run: as §1
[13] = species: Mus musculus; assay: Antinociceptive activity in Swiss albino mouse assessed as jumping latency at 3 ng by hot plate method in presence of beta funaltrexamine; assay type: functional, organism-based; how it was run: as §3
[14] = species: Mus musculus; assay: Antinociceptive activity in Swiss albino mouse assessed as jumping latency at 3 ng by hot plate method in presence of naltrindole; assay type: functional, organism-based; how it was run: as §3
[15] = system: Mus musculus; assay: Antinociceptive activity in Swiss albino mouse assessed as jumping latency at 10 ug, icv up to 90 mins by hot plate method; assay type: functional, organism-based; how it was run: as §1
[16] = system: Mus musculus; assay: Antinociceptive activity in Swiss albino mouse assessed as jumping latency at 10 ug, icv after 5 to 10 mins by hot plate method; assay type: functional, organism-based; how it was run: as §1

Delta-type opioid receptor, sequence (P33533 whole entry): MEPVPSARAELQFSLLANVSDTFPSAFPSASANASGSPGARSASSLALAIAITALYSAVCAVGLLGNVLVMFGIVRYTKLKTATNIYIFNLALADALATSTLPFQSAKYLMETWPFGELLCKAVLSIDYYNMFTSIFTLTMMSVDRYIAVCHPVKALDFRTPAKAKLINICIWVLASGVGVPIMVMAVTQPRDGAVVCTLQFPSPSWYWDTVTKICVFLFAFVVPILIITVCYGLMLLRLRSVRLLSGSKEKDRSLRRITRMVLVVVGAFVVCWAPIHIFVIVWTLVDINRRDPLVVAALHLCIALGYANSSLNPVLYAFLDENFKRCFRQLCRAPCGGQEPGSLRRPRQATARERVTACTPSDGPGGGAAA
Mu-type opioid receptor, sequence (P33535 whole entry): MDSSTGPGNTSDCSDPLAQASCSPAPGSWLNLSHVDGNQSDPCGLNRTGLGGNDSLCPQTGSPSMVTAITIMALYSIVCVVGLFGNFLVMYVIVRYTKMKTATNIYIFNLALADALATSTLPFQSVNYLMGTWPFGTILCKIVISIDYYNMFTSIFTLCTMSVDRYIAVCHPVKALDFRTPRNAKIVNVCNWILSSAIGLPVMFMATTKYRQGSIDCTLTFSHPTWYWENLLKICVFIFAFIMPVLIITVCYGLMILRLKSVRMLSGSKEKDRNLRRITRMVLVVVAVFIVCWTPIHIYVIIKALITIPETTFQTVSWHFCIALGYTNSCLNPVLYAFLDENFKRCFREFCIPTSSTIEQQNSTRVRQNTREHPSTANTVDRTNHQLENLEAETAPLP

SMILES	Activity [1]	ED50 [1] [µg]	Ratio IC50 [2]	Activity [3]	IC50 [4] [nM]	half-life at 500 µM [5] [h]	IC50 [6] [nM]	Activity [7]	Activity [8]	Activity [9]	Activity [10]	Drug uptake [11]	Activity [12]	Activity [13]	Activity [14]	Activity [15]	Activity [16]
NC(=O)[C@@H]1CC(=O)NCCCC[C@@H](NC(=O)[C@@H](N)Cc2ccc(O)cc2)C(=O)N[C@@H](Cc2ccccc2)C(=O)N[C@@H](Cc2ccccc2)C(=O)N1 (H-Y[dK]FFD-NH2; lactam 2-5)	Dose-dependent effect	0.05	498	Dose-dependent effect	279	6.05	0.56	Dose-dependent effect									
NC(=O)[C@H](Cc1ccccc1)NC(=O)[C@H](Cc1ccccc1)NC(=O)[C@@H]1CCCN1C(=O)[C@@H](N)Cc1ccc(O)cc1 [ENDOMORPHIN 2]	Dose-dependent effect	5.48		Dose-dependent effect		0.238		Dose-dependent effect	Active	Active							
Cc1cc(O)cc(C)c1C[C@H](N)C(=O)N[C@@H]1CCCCNC(=O)C[C@@H](C(N)=O)NC(=O)[C@H](Cc2ccccc2)NC(=O)[C@H](Cc2ccccc2)NC1=O (H-[Dmt][dK]FFD-NH2; lactam 2-5)	Dose-dependent effect	0.02	> 1000	Dose-dependent effect	400	> 16.7	0.26	Dose-dependent effect									
Cc1cc(O)cc(C)c1C[C@H](N)C(=O)N[C@@H]1CCCCNC(=O)C[C@@H](C(N)=O)NC(=O)[C@H]2CCCN2C(=O)[C@H](Cc2ccccc2)NC1=O	Dose-dependent effect	<0.01	23.5	Dose-dependent effect	132	> 16.7	5.6	Dose-dependent effect			Active	Not Active	Active	inactive	Active		
NC(=O)[C@@H]1CC(=O)NCCCC[C@@H](NC(=O)[C@@H](N)Cc2ccc(O)cc2)C(=O)N[C@@H](Cc2ccccc2)C(=O)N2CCC[C@@H]2C(=O)N1	Dose-dependent effect	0.02	> 11.2	Dose-dependent effect	> 1000	1.95	89.5	Dose-dependent effect									
NC(=O)[C@@H]1CCCCNC(=O)C[C@@H](NC(=O)[C@@H](N)Cc2ccc(O)cc2)C(=O)N[C@@H](Cc2ccccc2)C(=O)N2CCC[C@@H]2C(=O)N1	Dose-dependent effect	0.07	> 65.3	Dose-dependent effect	> 1000	1.05	15.3	Dose-dependent effect									
Cc1cc(O)cc(C)c1C[C@H](N)C(=O)N[C@@H]1CC(=O)NCCCC[C@@H](C(N)=O)NC(=O)[C@H]2CCCN2C(=O)[C@H](Cc2ccccc2)NC1=O	Dose-dependent effect	<0.01	13.2	Dose-dependent effect	58.3	10.4	4.4	Dose-dependent effect			Active	Not Active	Active	inactive	Active		
NC(=O)[C@@H]1CCCN1C(=O)[C@H](Cc1ccccc1)NC(=O)[C@@H]1CCCN1C(=O)[C@@H](N)Cc1ccc(O)cc1 [MORPHICEPTIN] (H-YPFP-NH2)	Dose-dependent effect	5.11	> 17.7	Dose-dependent effect	> 1000	0.278	56.6	Dose-dependent effect								Active	Active
CC(C)[C@H](NC(=O)[C@H](CCC(=O)O)NC(=O)[C@H](Cc1ccccc1)NC(=O)[C@H](C)NC(=O)[C@@H](N)Cc1ccc(O)cc1)C(=O)N[C@H](C(=O)NCC(=O)O)C(C)C [DELTORPHINE II]					0.08												
